Measurements as given in paper PMC4201343 (ACS Chemical Biology, 2014).
Residue numbers refer to the chain shown, from its start. “Also recorded” adds a separate entry of the source.

Assays:
HCV NS3h [1] = target: T1, HCV NS3h (Hepatitis C virus genotype 1b, UniProt Q9WMX2); assay: FP-based binding assay, NS3h displacement from Cy5-dT15 DNA; set-up: species or system hepatitis C virus genotype 1b (con1); conditions: for NS3h (% I): percent inhibition of NS3h binding to Cy5-dT15: 100 μM of each compound, 100 µM
T1 sequence (Q9WMX2 1190-1657 limits assumed): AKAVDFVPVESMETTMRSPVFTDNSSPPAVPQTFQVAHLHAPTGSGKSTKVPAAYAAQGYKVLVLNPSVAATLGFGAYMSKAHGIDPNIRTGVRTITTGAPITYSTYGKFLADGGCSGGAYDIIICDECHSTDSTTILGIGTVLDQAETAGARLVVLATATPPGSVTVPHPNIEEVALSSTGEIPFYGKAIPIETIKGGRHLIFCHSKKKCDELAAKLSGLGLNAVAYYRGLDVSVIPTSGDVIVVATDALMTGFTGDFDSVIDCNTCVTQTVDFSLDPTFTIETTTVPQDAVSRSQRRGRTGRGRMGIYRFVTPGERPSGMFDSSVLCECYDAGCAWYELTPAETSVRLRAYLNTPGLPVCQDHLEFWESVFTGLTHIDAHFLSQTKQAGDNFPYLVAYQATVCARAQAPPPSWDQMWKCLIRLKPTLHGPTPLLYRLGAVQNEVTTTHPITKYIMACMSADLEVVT
Method in brief: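 Fluorescence polarization with Cy5-dT15 and NS3h: excitation 635 nm; parallel and perpendicular emission read at 667 nm; G-factor taken from probe-only wells. % inhibition normalized to DMSO-only (negative) and 200 nM dT20 or 100 μM primuline (positive) controls. Single-point tests at 100 μM. IC50 is the concentration displacing 50% of NS3h from DNA. Reversibility: 10 μM NS3h preincubated 1 h with test compound, then diluted 100–100 000-fold into Cy5-dT15 and compared with untreated controls.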

HCV NS3h [2] = target: T1, HCV NS3h; assay: FP-based binding assay, NS3h displacement from Cy5-rU15 RNA; set-up: species or system hepatitis C virus genotype 1b (con1); conditions: IC50 RNA (Cy5-rU15–NS3h complex, RNA:NS3h binding), Figures 1C and 7B titration
Method in brief: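 Con1 NS3h bound to 5′-Cy5-labelled rU15 RNA was titrated with test compound. Polarisation was read with excitation 635 nm and emission 667 nm, G-factor from probe-only wells. Values were normalised to DMSO and positive controls and fit to a concentration–response equation (n = 3). IC50 is the concentration reducing complex polarisation by 50%.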

E. coli SSB = E. coli SSB (Escherichia coli, UniProt P0AGE0); assay: FP-based binding assay with SSB in place of NS3h
Method in brief: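 Fluorescence polarisation assay with E. coli SSB in place of NS3h, using Cy5-dT15 (or Cy5-rU15 for titrations). Screen compounds were pin-transferred to 100 μM final, 1% DMSO. Excitation 635 nm, emission 667 nm; G-factor from probe-only wells. Percent inhibition was normalised to DMSO and to unlabeled dT20 or 100 μM primuline controls.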

NS3h helicase = target: T2, NS3h helicase (Hepatitis C virus genotype 1b, UniProt Q9WMX2); assay: Molecular beacon-based helicase; format: biochemical, hepatitis C virus genotype 1b (con1); conditions: IC50 Helicase (DNA unwinding), Figure 7B, no DTT
T2 sequence (Q9WMX2 1190-1657 limits assumed): T1 sequence (Q9WMX2 1190-1657 limits assumed)

NS3 ATPase = target: T3, NS3 ATPase (Hepatitis C virus genotype 1b, UniProt Q9WMX2); assay: ATPase assay; format: biochemical, hepatitis C virus genotype 1b (con1); conditions: Figure 7B
T3 sequence (Q9WMX2 1190-1657 limits assumed): T1 sequence (Q9WMX2 1190-1657 limits assumed)

[3] = target: NS3 protease (scNS3-NS4A) (Hepatitis C virus, UniProt Q9WMX2); assay: Protease assay; format: biochemical; conditions: even at the highest concentrations tested
Method in brief: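 Full-length single-chain NS3-4A at 10 nM, in kit HCV protease buffer without DTT with 5% DMSO, cleaving a 5-carboxyfluorescein-labelled peptide substrate; fluorescence read at 520 nm. Test compound was run as a 7-point two-fold dilution series from 100 μM, in duplicate.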

NS3h = target: T4, NS3h (Hepatitis C virus genotype 1b, UniProt Q9WMX2); assay: ESI mass spectrometry of ebselen-treated NS3h; set-up: species or system hepatitis C virus genotype 1b (con1); conditions: 100 μM ebselen, 1 h, RT
T4 sequence (Q9WMX2 1190-1657 limits assumed): T1 sequence (Q9WMX2 1190-1657 limits assumed)
Method in brief: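 Con1 NS3h was incubated 1 h at RT with 100 μM test compound in 10 mM ammonium acetate pH 7.5, 1% DMSO. It was dialysed against 10 mM ammonium acetate (three changes) and diluted to 0.15 mg/mL in 50:50 acetonitrile/water, 0.2% formic acid. Nano-ESI Q-TOF, positive mode, 3 kV, 0.7 μL/min, 10 min acquisition, compared with untreated and DMSO-treated protein.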

NS3h_1b(con1) C279S = target: T5, NS3h_1b(con1) C279S (Hepatitis C virus genotype 1b, UniProt Q9WMX2, C1305S); assay: DNA binding, ATP hydrolysis and DNA unwinding assays with C279S NS3h; format: biochemical, hepatitis C virus genotype 1b (con1); conditions: DNA binding, ATP hydrolysis, DNA unwinding
T5 sequence (Q9WMX2 1190-1657 C1305S limits assumed): T1 sequence (Q9WMX2 1190-1657 limits assumed) with C116S

NS3h_1b(con1) C289S = target: T6, NS3h_1b(con1) C289S (Hepatitis C virus genotype 1b, UniProt Q9WMX2, C1315S); assay: DNA binding, ATP hydrolysis and DNA unwinding assays with C289S NS3h; format: biochemical, hepatitis C virus genotype 1b (con1); conditions: DNA binding, ATP hydrolysis, DNA unwinding
T6 sequence (Q9WMX2 1190-1657 C1315S limits assumed): T1 sequence (Q9WMX2 1190-1657 limits assumed) with C126S

[4] = system: HCV genotype 2a isolate (JFH1); conditions: 20 μM of each compound; ref Gastaminza et al.[9]; cited from earlier work

Sequence of E. coli SSB (P0AGE0 2-178 limits assumed): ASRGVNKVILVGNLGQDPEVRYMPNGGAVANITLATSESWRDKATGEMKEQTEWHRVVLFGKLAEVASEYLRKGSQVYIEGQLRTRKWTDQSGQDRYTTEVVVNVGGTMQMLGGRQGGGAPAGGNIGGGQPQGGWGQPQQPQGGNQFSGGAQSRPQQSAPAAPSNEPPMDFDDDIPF

## O=c1c2ccccc2[se]n1-c1ccccc1 [Ebselen, 2-phenyl-1,2-benzisoselenazol-3(2H)-one]
HCV NS3h [1]; 10 μM NS3h treated with 10 μM ebselen for 1 h, then diluted to <0.1 μM ebselen
  reversibility of NS3h inhibition: reversible
HCV NS3h [1]
  NS3h (% I): percent inhibition of NS3h binding to Cy5-dT15: 99%
HCV NS3h [1]; listed as ebselen
  NS3h (% I): percent inhibition of NS3h binding to Cy5-dT15: more than 50%
HCV NS3h [1]; IC50 DNA (Cy5-dT15–NS3h complex), Figure 1C titration, n = 3
  IC50: ~1000 nM
HCV NS3h [1]; NS3h incubated with 100 μM ebselen, then dialysis
  reversibility of NS3h inhibition: irreversible
HCV NS3h [2]
  IC50: ~1000 nM
E. coli SSB; Cy5-dT15 or Cy5-rU15, Figure 1D titration
  effect on SSB binding to DNA or RNA: no effect; also recorded: did not inhibit
E. coli SSB; read-out: SSB (% I): percent inhibition of SSB binding to Cy5-dT15
  inhibition at 100 µM: 3%
NS3h helicase
  IC50: ~1000 nM
NS3 ATPase
  IC50: ~1000 nM
[3]
  effect on NS3 protease activity (peptide cleavage by full-length NS3): no effect
NS3h
  number of ebselens bound to NS3h (covalent adducts): 14
NS3h_1b(con1) C279S
  sensitivity to ebselen inhibition compared with wild type: neither protein was more or less sensitive
NS3h_1b(con1) C289S
  sensitivity to ebselen inhibition compared with wild type: neither protein was more or less sensitive
[4]
  HCV (% I): percent inhibition of HCV replication in cells: 83%
